Results: article PMC8489566 (ACS nano, 2020)

What was measured:
[1] = tested on: human THP-1 macrophages; format: cell-based
[2] = tested on: mouse-derived J774A.1 macrophages; format: cell-based
Outline: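 J774A.1 macrophages plated 24 h in RPMI with 10% FBS, then treated with test compound (20 nM, 1 μM or 50 μM) for 1 h at 37 °C and washed; positive control was 5 μg/mL rat anti-mouse SIRPα. Human RBCs were EDTA-washed, opsonized with 20 μg/mL rabbit anti-RBC IgG (1 h, RT), and PKH26-labelled. They were added at 10:1 for 1 h at 37 °C, then fixed and Hoechst-stained for fluorescence imaging.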

[3] = tested on: SIRPα; assay: CD47-Fc inhibition assay; format: binding, human; conditions: THP-1 macrophages, 1 μM or 50 μM peptide 1 h, Fc-receptor blockade, 2 μg/mL CD47-Fc, anti-Fc fluorescence, n = 2 sets of triplicates

Q: How did the “phagocytosis levels at maximum peptide concentration” value ([1]; 50 μM peptide, opsonized RBCs) turn out when “nS-wt: CD47's eight amino acid binding loop, wild-type nano-Self peptide, C-terminal amide” was run?
A: Its value is “well above those for nS-X and nS-XX controls”.

Q: And the “macrophages that internalize opsonized RBCs, peptide combined with anti-RBC” value ([1]; maximum peptide concentration (50 μM), anti-RBC ~133 nM, n = 3)?
A: The value was ~ 30%.

Q: What about the “phagocytosis compared with anti-CD47” value ([1]; saturating peptide, opsonized RBCs) of the same substance?
A: The value was “gives the same result as anti-CD47”.

Q: And the “phagocytosis by mouse macrophages” value ([2]; J774A.1 macrophages, opsonized RBCs, high concentrations (50 μM))?
A: The value was “matches anti-CD47 blockade effects”.

Q: What about the “effective activity in the mouse macrophage assay relative to the human assay” value ([2]; weaker in mouse than in human macrophages) of the same substance?
A: The value was ~ 100 fold.

Q: What about the “level of inhibition of CD47-Fc binding to macrophages” value [3] of the same substance?
A: Its value is “inhibited”.
